Target: Melanocortin receptor 4 (Homo sapiens, UniProt P32245)
Assay: Displacement of [125I]NDP-alphaMSH from human melanocortin 4 receptor expressed in CHOK1 cells
In short: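 Membranes from CHO-K1 cells stably expressing human MC1, MC3, MC4 or MC5 receptor, 1–10 µg protein/well, in 50 mM Tris-HCl pH 7.4 with 0.2% BSA, 5 mM MgCl2, 1 mM CaCl2, 0.1 mg/mL bacitracin. Incubated with increasing test compound and 0.1–0.3 nM [125I]NDP-α-MSH, 90–120 min at 37 °C depending on subtype. Filtration on PEI-presoaked GF/C filters, cold buffer washes, radioactivity counted; nonlinear regression; three independent measurements.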

Chain of Melanocortin receptor 4 (P32245 whole entry): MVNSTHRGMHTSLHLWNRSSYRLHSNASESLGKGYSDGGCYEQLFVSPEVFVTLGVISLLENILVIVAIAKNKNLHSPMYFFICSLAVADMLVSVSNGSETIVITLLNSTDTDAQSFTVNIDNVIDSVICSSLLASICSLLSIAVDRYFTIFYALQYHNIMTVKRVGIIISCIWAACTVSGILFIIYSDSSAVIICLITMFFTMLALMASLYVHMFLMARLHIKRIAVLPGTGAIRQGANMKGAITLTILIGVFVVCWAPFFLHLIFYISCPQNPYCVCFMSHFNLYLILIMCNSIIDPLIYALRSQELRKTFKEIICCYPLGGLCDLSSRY

CC(C)CCN(CCC(C)C)C(=O)c1ccc2nc(NCc3ccccc3)n(CCCN3CCCCC3)c2c1 [2-(benzylamino)-N,N-diisopentyl-3-(3-(piperidin-1-yl)propyl)-3H-benzo[d]imidazole-5-carboxamide]
Ki: 17 nM

From BindingDB's records for doi:10.1016/j.bmcl.2007.06.010 (Institut Henri Beaufour, 2007)
